This is an account of results in ChEMBL document CHEMBL4825779, “Sulfur Analogues of Tyrosine in the Development of Triazene Hybrid Compounds: A New Strategy against Melanoma” (ACS Med Chem Lett, 2021).

Data set [1] in a line: Selectivity index, ratio of IC50 for human HaCaT cells to IC50 for human MNT-1 cells by MTS assay. For orientation: Tetrazolium dyes change colour on reduction, which living cells bring about.
Data set [2] is described as follows: Half life of the compound in PBS buffer at pH 7.4 by HPLC analysis. Type of data set: physicochemical. The gist of the method:
(§1)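 Stability run at 37 °C in PBS pH 7.4 or 80% human plasma. HPLC followed loss of parent and appearance of hydrolysis products over at least 3 half-lives. Decay fitted pseudo-first-order: kobs taken as the slope of ln(concentration) vs time, and t1/2 calculated from kobs.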

The nature of data set [3]: 1-Octanol/phosphate buffer apparent partition coefficient, logP of the compound measured after 30 mins by HPLC analysis. Type of data set: physicochemical.
The nature of data set [4]: Hepatotoxicity in BALB/c mouse assessed as gamma-GT level in plasma at 12 mg/kg, iv administered 3 times for 1 week and measured at 2 days post-last injection (reference value: 47 +/-9 U/L). Type of data set: toxicity, organism-based. The settings on record: in vivo, 216 h, time 9 day. The gist of the method:
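BALB/c mice dosed intravenously at 12 mg/kg, 3 times per week for 1 week. Vehicle: PBS plus Cremophor (5% p/v); controls received vehicle only. Behaviour checked daily. Animals killed 2 days after the last injection; blood collected for γ-GT, and organs weighed for tissue index.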

Data set [5] can be described thus: Toxicity in BALB/c mouse assessed as liver tissue index at 12 mg/kg, iv administered 3 times for 1 week and measured at 2 days post-last injection (reference value: 22 +/-1). The settings on record: in vivo, 216 h, time 9 day. Type of data set: organism-based.
The test system of a further data set is HaCaT. Briefly: Cytotoxicity against human HaCaT cells assessed as reduction in cell viability incubated for 72 hrs by MTS assay. Type of data set: cell-based. The gist of the method:
(§2)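 Cell lines: MNT-1 and A375 (human melanoma), B16F10 (murine melanoma) and HaCaT (human keratinocytes). Compounds incubated with cells for 72 h; IC50 reported in μM.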

The nature of data set [6]: Toxicity in BALB/c mouse assessed as spleen tissue index at 12 mg/kg, iv administered 3 times for 1 week and measured at 2 days post-last injection (reference value: 6 +/-1). Type of data set: organism-based. The settings on record: in vivo, 216 h, time 9 day.
Data set [7] in a line: Toxicity in BALB/c mouse assessed as heart tissue index at 12 mg/kg, iv administered 3 times for 1 week and measured at 2 days post-last injection (reference value: 7 +/-1). Type of data set: organism-based. The settings on record: in vivo, 216 h, time 9 day.
Data set [8] is described as follows: Selectivity index, ratio of IC50 for human HaCaT cells to IC50 for mouse B16-F10 cells by MTS assay. As to conditions: HaCaT cells and B16-F10 cells, read-out: Ratio IC50. Type of data set: toxicity. The gist of the method: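 Human HaCaT keratinocytes and the melanoma line (human A375 or murine B16F10) were each incubated with compound for 72 h, and IC50 was determined in each line. Selectivity index is HaCaT IC50 divided by melanoma-line IC50.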

The nature of data set [9]: Half life in 80% human plasma by HPLC analysis. Type of data set: ADME, cell-free. The gist of the method: as §1
A short description of data set [10]: Selectivity index, ratio of IC50 for human HaCaT cells to IC50 for human cells by MTS assay.
Data set [11] can be described thus: Haemolytic activity against human erythrocytes at 0.2 to 400 uM after 1 hr. Type of data set: ADME, cell-based, Erythrocyte. As to conditions: dose 0.2-400 µM, read-out: Activity. The gist of the method:
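Human red blood cells exposed to compound at 0.2 to 400 μM for 1 h at 37 °C. Read-out: percentage hemolysis.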

A further data set concerns B16-F10. Briefly: Cytotoxicity against mouse B16-F10 cells assessed as reduction in cell viability incubated for 72 hrs by MTS assay. Type of data set: functional, cell-based. The settings on record: B16-F10, 72 h. The gist of the method:
as §2

Another data set deals with T1, Tyrosinase (Agaricus bisporus, UniProt O42713).
T1 sequence (O42713 whole entry): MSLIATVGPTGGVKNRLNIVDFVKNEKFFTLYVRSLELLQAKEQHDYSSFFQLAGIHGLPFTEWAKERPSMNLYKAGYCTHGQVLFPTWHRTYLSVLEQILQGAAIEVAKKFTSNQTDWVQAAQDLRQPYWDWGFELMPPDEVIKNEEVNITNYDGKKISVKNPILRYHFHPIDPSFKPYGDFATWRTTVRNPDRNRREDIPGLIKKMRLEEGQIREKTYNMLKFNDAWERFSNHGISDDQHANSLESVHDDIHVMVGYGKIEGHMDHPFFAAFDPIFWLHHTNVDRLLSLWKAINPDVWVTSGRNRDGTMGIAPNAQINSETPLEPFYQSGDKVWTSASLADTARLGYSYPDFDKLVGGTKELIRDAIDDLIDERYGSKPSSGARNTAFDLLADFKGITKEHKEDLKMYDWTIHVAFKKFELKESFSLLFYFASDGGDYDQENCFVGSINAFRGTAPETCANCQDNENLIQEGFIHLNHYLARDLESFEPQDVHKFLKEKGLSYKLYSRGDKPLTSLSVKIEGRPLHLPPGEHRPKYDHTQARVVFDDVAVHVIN
Briefly: Substrate activity at mushroom tyrosinase assessed as half-life of the compound by HPLC analysis. Type of data set: ADME. The gist of the method: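 Incubated with mushroom tyrosinase at 100 units/mL. Reaction followed by HPLC to derive substrate half-life (min).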

The nature of data set [12]: Toxicity in BALB/c mouse assessed as kidney tissue index at 12 mg/kg, iv administered 3 times for 1 week and measured at 2 days post-last injection (reference value: 13 +/-1). Type of data set: organism-based. As to conditions: in vivo, 216 h, time 9 day.
A short description of data set [13]: Toxicity in BALB/c mouse assessed as lung tissue index at 12 mg/kg, iv administered 3 times for 1 week and measured at 2 days post-last injection (reference value: 8 +/-1). As to conditions: in vivo, 216 h, time 9 day. Type of data set: organism-based.
A short description of data set [14]: Cytotoxicity against human MNT-1 cells assessed as reduction in cell viability incubated for 72 hrs by MTS assay. Type of data set: functional, cell-based. As to conditions: MNT-1, 72 h. The gist of the method: as §2
In a further data set the test system is A-375. The data set is described as follows: Cytotoxicity against human A-375 cells assessed as reduction in cell viability incubated for 72 hrs by MTS assay. Type of data set: functional, cell-based. As to conditions: A-375, 72 h. The gist of the method:
as §2

Usually half-life stands for the time in which the quantity being followed falls by half. In general, logD refers to lipophilicity at a set pH, counting ionised and neutral species. Usually IC50 stands for the concentration at which inhibition is half-maximal. `CCOC(=O)c1ccc(/N=N/N(C)C(=O)NCCSc2ccc(O)cc2)cc1`: the “Ratio IC50” value in [1] and in data set [10] was 2 throughout. The half-life in data set [2] is over 240 h; in [9], 30.5 h; at Tyrosinase, 3.7 min. The logD at 0.5 h in [3] was determined as 4.08. Moreover, in data set [4], the Activity worked out at 57 U/L. Further, the Activity_index in data set [5] is given as 22; in data set [6] it was 6; in data set [7], 7; in data set [12] it was 13; in [13], 8. For the same compound, the IC50 in the data set on HaCaT was over 100 µM; with B16-F10, 51 µM; in data set [14], 49.4 µM; with A-375 it was 43.8 µM. In addition, in [8], the selectivity ratio was 2. Also, in data set [11], the hemolysis at 1 h, up to 400 µM is under 1%.
